Assay results as given in ChEMBL document CHEMBL1641436, “Synthesis of sugar-amino acid-nucleosides as potential glycosyltransferase inhibitors” (Bioorg Med Chem, 2011).

Legend:
[1] = biological target: T1, Galactofuranosyltransferase GlfT2 (Mycobacterium tuberculosis) (UniProt O53585); assay: Inhibition of Mycobacterium tuberculosis GIFT2 at 4 mM at pH7.6 by spectrophotometric assay
T1 sequence (whole entry): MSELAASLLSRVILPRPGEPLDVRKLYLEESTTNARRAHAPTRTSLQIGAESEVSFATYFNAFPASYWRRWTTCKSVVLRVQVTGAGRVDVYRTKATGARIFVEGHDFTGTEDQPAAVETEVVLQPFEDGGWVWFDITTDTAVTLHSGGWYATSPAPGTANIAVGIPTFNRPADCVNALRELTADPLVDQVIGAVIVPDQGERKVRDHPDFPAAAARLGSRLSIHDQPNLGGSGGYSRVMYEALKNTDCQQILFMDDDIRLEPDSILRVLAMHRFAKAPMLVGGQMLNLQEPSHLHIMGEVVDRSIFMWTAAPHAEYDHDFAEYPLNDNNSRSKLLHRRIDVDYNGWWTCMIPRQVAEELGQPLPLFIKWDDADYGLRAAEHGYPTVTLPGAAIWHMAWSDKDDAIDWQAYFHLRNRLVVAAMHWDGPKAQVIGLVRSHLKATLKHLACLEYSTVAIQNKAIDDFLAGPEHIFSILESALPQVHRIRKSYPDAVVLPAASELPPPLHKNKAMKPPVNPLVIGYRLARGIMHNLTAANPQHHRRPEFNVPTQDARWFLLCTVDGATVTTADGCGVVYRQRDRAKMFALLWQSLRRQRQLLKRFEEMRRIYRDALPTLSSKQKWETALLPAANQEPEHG
Outline: (§1)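 Coupled PK/LDH spectrophotometric assay of GlfT2. Mix contained 100 mM MOPS pH 7.6, 50 mM KCl, 20 mM MgCl2, 1.1 mM NADH, 3.5 mM PEP, 3.75 U PK and 16.8 U LDH, with β-D-Galf-(1→5)-β-D-Galf-(1→6)-β-D-Galf-octyl as acceptor. Diluted GlfT2 was added to start the reaction at 37 °C, with A340 read every 10–15 s. Closest duplicate velocities were blank-corrected and expressed as % of mean control.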

[2] = biological target: T2, Galactofuranosyltransferase GlfT2 (Mycobacterium tuberculosis, UniProt O53585); assay: Inhibition of Mycobacterium tuberculosis GIFT2 at pH7.6 by spectrophotometric assay
T2 sequence (O53585 whole entry): T1 sequence (whole entry)

[3] = biological target: T1, Galactofuranosyltransferase GlfT2 (Mycobacterium tuberculosis); assay: Inhibition of Mycobacterium tuberculosis GIFT2 at 2 mM at pH7.6 by spectrophotometric assay; outline: as §1

How did the inhibition [1] turn out when `O=C(C[C@H]1O[C@H](CO)[C@H](O)[C@H](O)[C@H]1O)N[C@@H](Cc1c[nH]c2ccccc12)C(=O)NC[C@H]1O[C@@H](n2ccc(=O)[nH]c2=O)[C@H](O)[C@@H]1O` was run?
Its inhibition is 75%.

Which IC50 [2] does the source give for `O=C(C[C@H]1O[C@H](CO)[C@H](O)[C@H](O)[C@H]1O)N[C@@H](Cc1cnc[nH]1)C(=O)NC[C@H]1O[C@@H](n2ccc(=O)[nH]c2=O)[C@H](O)[C@@H]1O` here?
Its IC50 is 332 µM.

What about the inhibition [1] of the same molecule?
Its inhibition is 79%.

Which inhibition [3] does the source give for `O=C(C[C@H]1O[C@@H](CO)[C@H](O)[C@H]1O)N[C@@H](Cc1cnc[nH]1)C(=O)NC[C@H]1O[C@@H](n2ccc(=O)[nH]c2=O)[C@H](O)[C@@H]1O` here?
The inhibition was 37%.

For `O=C1CCN([C@@H]2O[C@H](CNC(=O)[C@H](Cc3c[nH]c4ccccc34)NC(=O)C[C@@H]3O[C@@H](CO)[C@H](O)[C@H]3O)[C@@H](O)[C@H]2O)C(=O)N1`, which inhibition [3] is on record?
The inhibition was under 10%.

Which inhibition [3] does the source give for `O=C1CCN([C@@H]2O[C@H](CNC(=O)[C@H](Cc3cnc[nH]3)NC(=O)C[C@H]3O[C@@H](CO)[C@H](O)[C@H]3O)[C@@H](O)[C@H]2O)C(=O)N1` here?
Its inhibition is under 10%.

For `O=C(C[C@@H]1O[C@@H](CO)[C@H](O)[C@H]1O)N[C@@H](Cc1cnc[nH]1)C(=O)NC[C@H]1O[C@@H](n2ccc(=O)[nH]c2=O)[C@H](O)[C@@H]1O`, which inhibition [3] is on record?
The inhibition was 14%.

With `O=C(C[C@H]1O[C@@H](CO)[C@H](O)[C@H]1O)N[C@@H](Cc1c[nH]c2ccccc12)C(=O)NC[C@H]1O[C@@H](n2ccc(=O)[nH]c2=O)[C@H](O)[C@@H]1O` as the molecule, how does the inhibition [3] read?
The inhibition was 30%.

Which inhibition [1] does the source give for `O=C1CCN([C@@H]2O[C@H](CNC(=O)[C@H](Cc3cnc[nH]3)NC(=O)C[C@H]3O[C@H](CO)[C@H](O)[C@H](O)[C@H]3O)[C@@H](O)[C@H]2O)C(=O)N1` here?
The inhibition was 18%.

`O=C1CCN([C@@H]2O[C@H](CNC(=O)[C@H](Cc3c[nH]c4ccccc34)NC(=O)C[C@H]3O[C@@H](CO)[C@H](O)[C@H]3O)[C@@H](O)[C@H]2O)C(=O)N1` was tested. Which inhibition [3] did it give?
The inhibition was under 10%.

For `NC(=O)CC[C@H](NC(=O)C[C@H]1O[C@H](CO)[C@H](O)[C@H](O)[C@H]1O)C(=O)NC[C@H]1O[C@@H](n2ccc(=O)[nH]c2=O)[C@H](O)[C@@H]1O`, which inhibition [1] is on record?
Its inhibition is under 10%.

`O=C1CCN([C@@H]2O[C@H](CNC(=O)[C@H](Cc3c[nH]c4ccccc34)NC(=O)C[C@H]3O[C@H](CO)[C@H](O)[C@H](O)[C@H]3O)[C@@H](O)[C@H]2O)C(=O)N1` was tested. Which inhibition [1] did it give?
The inhibition was 53%.

Which inhibition [1] does the source give for `NC(=O)CC[C@H](NC(=O)C[C@H]1O[C@H](CO)[C@H](O)[C@H](O)[C@H]1O)C(=O)NC[C@H]1O[C@@H](N2CCC(=O)NC2=O)[C@H](O)[C@@H]1O` here?
The inhibition was under 10%.

With `O=C1CCN([C@@H]2O[C@H](CNC(=O)[C@H](Cc3cnc[nH]3)NC(=O)C[C@@H]3O[C@@H](CO)[C@H](O)[C@H]3O)[C@@H](O)[C@H]2O)C(=O)N1` as the molecule, how does the inhibition [3] read?
The inhibition was under 10%.

For `O=C(C[C@@H]1O[C@@H](CO)[C@H](O)[C@H]1O)N[C@@H](Cc1c[nH]c2ccccc12)C(=O)NC[C@H]1O[C@@H](n2ccc(=O)[nH]c2=O)[C@H](O)[C@@H]1O`, which inhibition [3] is on record?
Its inhibition is under 10%.
